Bioassay records as filed in PubChem.
These entries were drawn from the full list.
Apaf-1 act = activators of human Apaf-1 apoptosome; O14727; Apaf-1 apoptosome caspase-3 activation, DEVD-Rh110 fluorescence; active compounds read low; activity change, negative = activation, % at 20 µM; 0.31% of 330,000 active; AID 489031;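 active = activity change at or below -40% at 20 µM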
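system = biochemical Apaf-1 apoptosome reconstitution | buffer or medium = 20 mM HEPES pH 7.5 with CHAPS, BSA | also added = dATP and cytochrome c as apoptosome triggers, (Z-DEVD)2-Rh110 substrate | incubation = 30 min compound preincubation and 50 min reaction, both room temperature | measured by = fluorescence, 540 nm emission, 480 nm excitation | read-out basis = Caspase-3 cleavage activity downstream of Apaf-1 activation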
Rh110 act interf = interferes with Rh110 fluorescence, flagging false Apaf-1 activators; fluorescence interference (activity change), % at 20 µM, hits read low; Rh110 fluorescence interference, quenched caspase reaction, Ex480/Em540; 980 tested, under 10 active; shares compounds with Apaf-1 act;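 active = mean activity change at or below -40% when tested at 20 µM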
Apaf-1 act conf = confirmation of human Apaf-1 activators; activity change, negative = activation, % at 20 µM; reconstituted apoptosome caspase-3 activity, DEVD-Rh110 fluorescence; active compounds read low; 5% of 980 active; shares compounds with Apaf-1 act;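 active = mean activity change at or below -40%, meaning activation of 40% or more, at 20 µM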
An asterisk follows results filed as active; nt = not tested or not shown.

SMILES	Apaf-1 act	Rh110 act interf	Apaf-1 act conf
O=C(CSc1nnc(-c2ccncc2)n1CCc1ccccc1)N1CCCC1	-262.6*	4.5	15.0
COC(=O)NCc1ccc(Cl)c(Cl)c1	-70.7*	-2.7	-2.5
CCN(CC)C(=O)[C@H]1CC(CC(=O)NC/C=C(\C)CCC=C(C)C)C(=O)N2CCc3c([nH]c4ccc(OC)cc34)[C@]12C (some centres not stated)	41.6	nt	nt
N#Cc1c(N)n(CCc2ccc(F)cc2)c2nc3ccccc3nc12	82.2	nt	nt
CCCCNc1c(-c2ccc(SC3CCCCC3)cc2)nc2cnccn12	41.7	nt	nt
C#CCOCCOCCOCCNc1nc(N2CCN(C(=O)CCCCCCCCCCNC(=O)[C@H]([C@@H](C)CC)n3cc(CCCCN=C(N)N)nn3)CC2)nc(N2CCN(C(=O)CCCCCCCCCCNC(=O)[C@H]([C@@H](C)CC)n3cc(CCCCN=C(N)N)nn3)CC2)n1	41.3	nt	nt
Cc1nn(CC(=O)N2CCc3ccccc32)c(C)c1S(=O)(=O)NC(C)(C)C	-57.4*	16.8	10.3
C#CCOCCOCCOCCNc1nc(N2CCN(C(=O)CCCCCCCCCCNC(=O)[C@H]([C@@H](C)CC)n3cc(CCCCCN)nn3)CC2)nc(N2CCN(C(=O)CCCCCCCCCCNC(=O)[C@@H]([C@H](C)O)n3cc(C)nn3)CC2)n1	49.9	nt	nt
COc1ccc(-c2cc(C(=O)N3CCN(C(c4ccccc4)c4ccccc4)CC3)no2)cc1OC	-159.3*	-5.6	9.9
COc1ccc(CCNC(=O)C(=O)NCC2CCCN2S(=O)(=O)c2ccc(OC)cc2)cc1 (configuration not stated)	61.1	nt	nt
COc1ccc(OC)c(S(=O)(=O)Oc2ccc(N)c3ccccc23)c1	68.7	nt	nt
NS(=O)(=O)c1ccc(CCNC(=O)CCS(=O)(=O)c2ccc(Br)cc2)cc1	-214.5*	nt	nt
COC(=O)C1=C(C)N(Cc2ccccc2)C(=NCc2ccccc2)N[C@H]1c1ccccc1	47.2	nt	nt
Oc1cccc(C=Nc2cccc3ccccc23)c1O	74.0	nt	nt
CCOC(=O)c1cc(-c2ccc(/C=C3/C(=O)N(c4ccc(C(=O)O)cc4)N=C3C)o2)ccc1Cl	50.0	nt	nt
COc1ccc2nc3cccc(OC)c3nc2c1	96.6	nt	nt
CC(=O)C1=C(O)C(=O)N(CCc2c[nH]c3ccccc23)C1c1ccco1 (configuration not stated)	42.9	nt	nt
S=c1nc(-c2ccc(Cl)cc2)[nH][nH]1	-396.0*	8.3	13.8
CC(Oc1ccc2c(-c3ccccc3)cc(=O)oc2c1)C(=O)NCC1CCC(C(=O)O)CC1 (configuration not stated)	-0.5	nt	nt
COc1ccc(N2CC(C(=O)N/N=C/c3cc([N+](=O)[O-])ccc3O)CC2=O)cc1 (configuration not stated)	-318.3*	7.4	15.3
O=C(O)CCN1C(=O)/C(=C2\C(=O)N(Cc3ccccc3Cl)c3ccccc32)SC1=S	-120.8*	-0.8	-30.8
Cc1cc2cc(CNC(=O)Nc3cccc(Cl)c3)ccc2n1C	48.7	nt	nt
CCOc1ccc2[nH]c(=O)c(CN(CC3CCCN3CC)C(=O)NCc3ccccc3)cc2c1 (configuration not stated)	-137.0*	0.3	8.7
CCn1cc(C(=O)OCC(=O)OC2CC(C)CCC2C(C)C)c(=O)c2ccc(C)nc21 (configuration not stated)	47.6	nt	nt
Cc1ccc2c(C)nc(Nc3nc(CSc4nc5ccccc5[nH]4)cc(=O)[nH]3)nc2c1	-71.4*	4.3	5.1
SMILES	Apaf-1 act	Rh110 act interf	Apaf-1 act conf
COc1ccc(-c2sc3cc4c(cc3c2-c2ccc(OCCN3CCCCC3)cc2)OCO4)cc1	59.4	nt	nt
COc1cccc2c3c(c(=O)[nH]c12)CCC(C)(C)O3	-63.4*	-9.3	9.7
Cc1cc(Cl)ccc1NC(=O)c1ccc2c(c1)CCN2S(C)(=O)=O	-169.9*	-5.2	20.9
O=C(c1ccccc1)c1ccc2nc(-c3ccco3)c(-c3ccco3)nc2c1	40.6	nt	nt
Cc1ccccc1OCc1n(CC(=O)OC2CC(C)CCC2C(C)C)c2ccccc2[n+]1C (configuration not stated)	47.3	nt	nt
COc1ccc(CN2CC(C(=O)NCc3cccc(OC)c3)CC2=O)cc1 (configuration not stated)	66.7	nt	nt
COc1ccc(S(=O)(=O)Nc2cc(SCC(=O)O)c(O)c3ccccc23)cc1	85.5	nt	nt
N#Cc1c(N)sc(=S)c2c1CCN(Cc1ccccc1)C2	95.5	nt	nt
COCCCOc1cc(NCc2ccccc2)c2ncn(C(C)C)c2c1	40.9	nt	nt
COc1cc(/C=C2/C(=O)N(c3ccc(C(=O)O)cc3)N=C2C)cc(OC)c1O	77.6	nt	nt
O=C(NC1=C(Nc2ccc(Cl)cc2)C(=O)c2ccccc2C1=O)c1ccccc1	53.5	nt	nt
COC(=O)CCC(=O)OC1(C)C(=O)C=C2C=C(C3CC3)N(C3CC3)C=C2C1=O (configuration not stated)	53.6	nt	nt
COc1ccc(S(=O)(=O)/N=C2\C=C(Nc3ccc(O)cc3)C(=O)c3ccccc32)cc1	96.4	nt	nt
